Reference: paper PMC3057960 (Cancer research, 2010)
Peptide text beside a SMILES is read from it.

Key:
[1] = In vivo stability: urine metabolite analysis by radio HPLC; conditions: mouse urine collected 1 hour post-injection, 3 mice
How it was run: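 Urine was collected 1 hour after tail-vein injection of radiolabelled test compound (66.3-70.6 μCi in 150 μl PBS) from 3 of the healthy biodistribution mice. Samples were diluted to 1 mL with solvent A (99.9% H2O, 0.1% TFA) and analysed by radio HPLC.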

[2] = Ex vivo biodistribution in healthy mice; conditions: mouse, iv, total radioactivity
How it was run: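 Healthy mice (N=5) were anaesthetised and given 66.3-70.6 μCi (2.45-2.61 MBq) of radiolabelled test compound in 150 μl PBS by tail vein, then euthanised 1 hour post-injection. Organs were removed, weighed and gamma counted, giving %ID/g or %ID/cm3. Soft-tissue density was taken as 1 g/cm3. Lung density was lung weight divided by CT volume from pre-injection CT. Mean ± standard error mean.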

[3] = Stability in mouse serum by radio HPLC; format: in vitro ADME; conditions: tracer in PBS with equal volume of mouse serum, 37°C, 4 hours
How it was run: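 Radiotracer in PBS was mixed with an equal volume of mouse serum and incubated at 37°C. Samples taken at 1 and 4 hours were quenched with one volume of solvent A (99.9% H2O, 0.1% TFA) plus one volume of DMF, centrifuged, passed through a 0.2 micron spin filter and analysed by radio HPLC.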

[4] = Repeated imaging in immunocompetent mice, immune response; format: in vivo, mouse; conditions: up to 6 imaging sessions over 8 months, data not shown

CC(C)C[C@@H]1NC(=O)[C@@H]2CSSC[C@@H](C(=O)NCC(N)=O)NC(=O)[C@H](Cc3ccccc3)NC(=O)CNC(=O)[C@H](CC(N)=O)NC(=O)[C@@H]3CCCN3C(=O)CNC(=O)[C@@H]3CSSC[C@H](NC(=O)[C@H]([C@@H](C)O)NC(=O)[C@H](CC(C)C)NC(=O)[C@@H]4CCCN4C(=O)[C@@H]4CCCN4C(=O)[C@H](CC(N)=O)NC(=O)[C@H](CC(=O)O)NC(=O)CNC(=O)[C@H](CCCNC(=N)N)NC(=O)[C@@H]4CCCN4C(=O)[C@H](CCCNC(=N)N)NC(=O)[C@@H]4CCCN4C(=O)[C@@H](NC(=O)CNC(=O)CN4CCN(CC(=O)O)CCN(CC(=O)O)CCN(CC(=O)O)CC4)CSSC[C@H](NC(=O)CNC(=O)[C@H](C)NC1=O)C(=O)N[C@@H](C(C)C)C(=O)N3)C(=O)N[C@@H](CO)C(=O)N[C@@H](CCC(N)=O)C(=O)N[C@@H](CC(=O)O)C(=O)N[C@@H](CO)C(=O)N[C@@H](CC(=O)O)C(=O)N2 [^64Cu-DOTA-knottin 2.5F, metal not drawn] (HELM PEPTIDE1{[O=C(O)CN1CCN(CC(=O)O)CCN(CC(=O)[*:2])CCN(CC(=O)O)CC1].G.C.P.R.P.R.G.D.N.P.P.L.T.C.S.Q.D.S.D.C.L.A.G.C.V.C.G.P.N.G.F.C.G.[am]}$PEPTIDE1,PEPTIDE1,3:R3-25:R3|PEPTIDE1,PEPTIDE1,15:R3-27:R3|PEPTIDE1,PEPTIDE1,21:R3-33:R3$$$V2.0; N-terminus and C-terminus assumed)
Stability in vivo, excretion in urine [1]: mainly excreted intact | tissue uptake per volume at 1 h ([2]; kidneys): 11.4 ± 1.45 %ID/mL | tissue uptake per volume at 1 h ([2]; stomach, intestine, spleen, liver): 1.28 to 2.53 %ID/mL | Serum stability [3]: highly stable | Acute immune response on repeated imaging [4]: without the observation of an acute immune response
